From ChEMBL document CHEMBL4219167, “Disulfiram-based disulfides as narrow-spectrum antibacterial agents” (Bioorg Med Chem Lett, 2018)
Values after ≈ are worked out from the molar mass of the structure shown.

How the values were obtained:
[1] = test system: Streptococcus pyogenes; test: Antibacterial activity against Streptococcus pyogenes H293 after 20 hrs by broth microdilution assay; assay type: functional; conditions: H293, 20 h
[2] = test system: Staphylococcus aureus; test: Synergistic antibacterial activity against vancomycin-resistant Staphylococcus aureus HIP14300 after 20 hrs in presence of vancomycin by checkerboard microdilution assay; assay type: functional; conditions: HIP14300, 20 h
[3] = test system: Pseudomonas aeruginosa; test: Antibacterial activity against Pseudomonas aeruginosa ATCC 15442 after 20 hrs by broth microdilution assay; assay type: functional; conditions: ATCC 15442, 20 h
Summary of the method: (§1)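 Medium is tryptic soy broth, 37°C. Overnight culture is adjusted to 0.5 McFarland, diluted 1:100 and exposed to serial dilutions (test agents from 1 mM or 1 mg/mL DMSO stocks; control antibiotics in water). Incubation lasts 20 h. MIC is the lowest concentration with no visible growth.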

[4] = test system: Enterococcus faecium; test: Antibacterial activity against vancomycin-resistant Enterococcus faecium ATCC 700221 after 20 hrs by broth microdilution assay; assay type: functional; conditions: ATCC 700221, 20 h
Summary of the method: (§2)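 Brain heart infusion broth at 37°C; E. faecium under 5% CO2. Cells at 0.5 McFarland are diluted 1:100 and exposed to serial dilutions (DMSO stocks 1 mM or 1 mg/mL; controls in water).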

[5] = test system: Yersinia pestis; test: Antibacterial activity against Yersinia pestis Kim D2 after 20 hrs by broth microdilution assay; assay type: functional; conditions: Kim D2, 20 h
[6] = test system: Proteus mirabilis; test: Antibacterial activity against Proteus mirabilis HM-752 after 20 hrs by broth microdilution assay; assay type: functional; conditions: HM-752, 20 h; summary of the method: as §1
[7] = test system: Yersinia pestis; test: Antibacterial activity against Yersinia pestis Kuma D7 after 20 hrs by broth microdilution assay; assay type: functional; conditions: Kuma D7, 20 h
[8] = test system: Staphylococcus epidermidis; test: Synergistic antibacterial activity against vancomycin-intermediate resistant Staphylococcus epidermidis NRS53 assessed as vancomycin MIC after 20 hrs by checkerboard microdilution assay; assay type: functional; conditions: NRS53, 20 h
[9] = test system: Escherichia coli; test: Antibacterial activity against Escherichia coli DC10B after 20 hrs by broth microdilution assay; assay type: functional; summary of the method: as §1
[10] = test system: Streptococcus agalactiae; test: Antibacterial activity against Streptococcus agalactiae SGBS005 after 20 hrs by broth microdilution assay; assay type: functional; conditions: SGBS005, 20 h
[11] = test system: Staphylococcus epidermidis; test: Synergistic antibacterial activity against vancomycin-intermediate resistant Staphylococcus epidermidis NRS53 after 20 hrs in presence of vancomycin by checkerboard microdilution assay; assay type: functional; conditions: NRS53, 20 h
[12] = test system: Listeria monocytogenes; test: Antibacterial activity against Listeria monocytogenes Gibson after 20 hrs by broth microdilution assay; assay type: functional; summary of the method: as §2
[13] = test system: Klebsiella pneumoniae; test: Antibacterial activity against Klebsiella pneumoniae 700603 after 20 hrs by broth microdilution assay; assay type: functional; conditions: Klebsiella pneumoniae, 700603, 20 h; summary of the method: as §1
[14] = test system: Micrococcus luteus; test: Antibacterial activity against Micrococcus luteus SK58 after 20 hrs by broth microdilution assay; assay type: functional; conditions: SK58, 20 h
[15] = test system: Staphylococcus epidermidis; test: Antibacterial activity against vancomycin-intermediate resistant Staphylococcus epidermidis NRS6 after 20 hrs by broth microdilution assay; assay type: functional; conditions: NRS6, 20 h
[16] = test system: Staphylococcus aureus; test: Antibacterial activity against methicillin-resistant Staphylococcus aureus; assay type: functional
[17] = test system: Shigella dysenteriae; test: Antibacterial activity against Shigella dysenteriae Newcastle 1934 after 20 hrs by broth microdilution assay; assay type: functional; conditions: Newcastle 1934, 20 h; summary of the method: as §1
[18] = test system: Francisella tularensis; test: Antibacterial activity against Francisella tularensis Utah 112 after 20 hrs by broth microdilution assay; assay type: functional; conditions: Utah 112, 20 h
[19] = test system: Staphylococcus aureus; test: Antibacterial activity against methicillin-resistant Staphylococcus aureus COL after 20 hrs by broth microdilution assay; assay type: functional
[20] = test system: Bacillus cereus; test: Antibacterial activity against Bacillus cereus Gibson 971 after 20 hrs by broth microdilution assay; assay type: functional; conditions: Gibson 971, 20 h
[21] = test system: Yersinia enterocolitica; test: Antibacterial activity against Yersinia enterocolitica WA-314 after 20 hrs by broth microdilution assay; assay type: functional; conditions: WA-314, 20 h
Summary of the method: (§3)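 Yersinia cultured in tryptic soy broth at 28°C. A 0.5 McFarland suspension diluted 1:100 receives serial dilutions of agents from 1 mM or 1 mg/mL DMSO stocks; control antibiotics are in water.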

[22] = test system: Staphylococcus aureus; test: Synergistic antibacterial activity against vancomycin-resistant Staphylococcus aureus HIP14300 assessed as vancomycin MIC after 20 hrs by checkerboard microdilution assay; assay type: functional; conditions: HIP14300, 20 h
[23] = test system: Burkholderia cepacia; test: Antibacterial activity against Burkholderia cepacia UCB 717 after 20 hrs by broth microdilution assay; assay type: functional; conditions: UCB 717, 20 h; summary of the method: as §1
[24] = test system: Brucella neotomae; test: Antibacterial activity against Brucella neotomae 5K33 after 20 hrs by broth microdilution assay; assay type: functional; conditions: 5K33, 20 h
[25] = test system: Citrobacter freundii; test: Antibacterial activity against Citrobacter freundii 4_7_47CFAA after 20 hrs by broth microdilution assay; assay type: functional
Summary of the method: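 Brucella broth, 37°C, 5% CO2. Inoculum is 0.5 McFarland diluted 1:100, with serial drug dilutions from DMSO stocks (1 mM or 1 mg/mL) and control antibiotics in water.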

[26] = test system: Acinetobacter baumannii; test: Antibacterial activity against Acinetobacter baumannii AB5075 after 20 hrs by broth microdilution assay; assay type: functional; conditions: AB5075, 20 h
[27] = test system: Staphylococcus aureus; test: Antibacterial activity against vancomycin-intermediate resistant Staphylococcus aureus AR-217 after 20 hrs by broth microdilution assay; assay type: functional; conditions: AR-217, 20 h
[28] = test system: Vibrio cholerae; test: Antibacterial activity against Vibrio cholerae TS D4 after 20 hrs by Todd Hewitt broth broth microdilution method; assay type: functional; conditions: TS D4, 20 h
[29] = test system: Staphylococcus aureus; test: Synergistic antibacterial activity against vancomycin-intermediate resistant Staphylococcus aureus AR-217 assessed as vancomycin MIC after 20 hrs by checkerboard microdilution assay; assay type: functional; conditions: AR-217, 20 h
[30] = test system: Burkholderia multivorans; test: Antibacterial activity against Burkholderia multivorans CF2 after 20 hrs by broth microdilution assay; assay type: functional; conditions: CF2, 20 h; summary of the method: as §1
[31] = test system: Streptococcus pneumoniae; test: Antibacterial activity against Streptococcus pneumoniae TCH8431 after 20 hrs by broth microdilution assay; assay type: functional; conditions: TCH8431, 20 h
[32] = test system: HepG2; test: Cytotoxicity against human HepG2 cells assessed as reduction in cell viability after 72 hrs by MTT assay; assay type: cell-based; conditions: HepG2, 72 h
[33] = test system: Corynebacterium striatum; test: Antibacterial activity against Corynebacterium striatum FS-1 after 20 hrs by broth microdilution assay; assay type: functional; conditions: FS-1, 20 h
[34] = test system: Yersinia pseudotuberculosis; test: Antibacterial activity against Yersinia pseudotuberculosis P61 after 20 hrs by broth microdilution assay; assay type: functional; conditions: P61, 20 h; summary of the method: as §3
[35] = test system: Rhodococcus erythropolis; test: Antibacterial activity against Rhodococcus erythropolis SK121 after 20 hrs by broth microdilution assay; assay type: functional; conditions: SK121, 20 h
Summary of the method: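 R. erythropolis grown in brain heart infusion broth at 30°C. A 0.5 McFarland suspension diluted 1:100 is treated with serial dilutions from 1 mM or 1 mg/mL DMSO stocks; control antibiotics are in water.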

[36] = test system: Staphylococcus epidermidis; test: Antibacterial activity against vancomycin-intermediate resistant Staphylococcus epidermidis NRS53 after 20 hrs by broth microdilution assay; assay type: functional; conditions: NRS53, 20 h
[37] = test system: Staphylococcus aureus; test: Antibacterial activity against vancomycin-resistant Staphylococcus aureus HIP14300 after 20 hrs by broth microdilution assay; assay type: functional; conditions: HIP14300, 20 h
[38] = test system: Salmonella typhi; test: Antibacterial activity against Salmonella typhi Ty2 after 20 hrs by Todd Hewitt broth broth microdilution method; assay type: functional, Salmonella enterica subsp. enterica serovar Typhi str. Ty2; conditions: Salmonella enterica
[39] = test system: Bacillus anthracis; test: Antibacterial activity against Bacillus anthracis Weybridge after 20 hrs by broth microdilution assay; assay type: functional
[40] = test system: Bacillus anthracis; test: Antibacterial activity against Bacillus anthracis Ames 35 after 20 hrs by broth microdilution assay; assay type: functional; conditions: Ames 35, 20 h
[41] = test system: Bacillus anthracis; test: Antibacterial activity against Bacillus anthracis Sterne 34F2 after 20 hrs by broth microdilution assay; assay type: functional; conditions: Sterne 34F2, 20 h
[42] = test system: Bacillus anthracis; test: Antibacterial activity against Bacillus anthracis UM23-1 after 20 hrs by broth microdilution assay; assay type: functional; conditions: UM23-1, 20 h

Structure (SMILES) | MIC [1] | MIC [3] | MIC [4] | MIC [5] | MIC [6] | MIC [7] | MIC [9] | MIC [10] | MIC [12] | MIC [13] | MIC [14] | MIC [15] | MIC [17] | MIC [18] | MIC [19] | MIC [20] | MIC [21] | MIC [23] | MIC [31] | MIC [37] | other results
CCN(CC)C(=S)SSC(=S)N(CC)CC | 16 µM (≈ 4.74 µg/mL) | > 32 µM | > 32 µM | 32 µM (≈ 9.49 µg/mL) | > 32 µM | 32 µM (≈ 9.49 µg/mL) | > 32 µM | > 32 µM | > 32 µM | > 32 µM | 32 µM (≈ 9.49 µg/mL) | 32 µM (≈ 9.49 µg/mL) | > 32 µM | 32 µM (≈ 9.49 µg/mL) | 32 µM (≈ 9.49 µg/mL) | 4 µM (≈ 1.19 µg/mL) | > 32 µM | > 32 µM | > 32 µM | 32 µM (≈ 9.49 µg/mL) | MIC [2]: 2 µg/mL; MIC [8]: 4 µg/mL; MIC [11]: 2 µg/mL; MIC [16]: 4 to 32 µg/mL (≈ 13.5 to 108 µM); MIC [22]: 8 µg/mL; MIC [24]: > 32 µM; MIC [25]: > 32 µM; MIC [26]: > 32 µM; MIC [27]: 8 µM (≈ 2.37 µg/mL); MIC [28]: > 32 µM; MIC [29]: 2 µg/mL; MIC [30]: 32 µM (≈ 9.49 µg/mL); IC50 [32]: 38 µM; MIC [33]: > 32 µM; MIC [34]: > 32 µM; MIC [35]: 16 µM (≈ 4.74 µg/mL); MIC [36]: 4 µg/mL (≈ 13.5 µM)
CCCCCCSSC(=S)N(CC)CC [DIETHYLCARBAMO(DITHIOPEROXO)THIOATE] | > 32 µM | > 32 µM | > 32 µM | 32 µM (≈ 8.5 µg/mL) | > 32 µM | 32 µM (≈ 8.5 µg/mL) | > 32 µM | > 32 µM | 8 µM (≈ 2.12 µg/mL) | > 32 µM | 16 µM (≈ 4.25 µg/mL) | 8 µM (≈ 2.12 µg/mL) | > 32 µM | 32 µM (≈ 8.5 µg/mL) | 16 µM (≈ 4.25 µg/mL) | 2 µM (≈ 0.531 µg/mL) | > 32 µM | > 32 µM | > 32 µM | 8 µM (≈ 2.12 µg/mL) | MIC [38]: > 32 µM; MIC [39]: 8 µM (≈ 2.12 µg/mL); MIC [40]: 4 µM (≈ 1.06 µg/mL); MIC [24]: > 32 µM; MIC [41]: 4 µM (≈ 1.06 µg/mL); MIC [25]: > 32 µM; MIC [26]: > 32 µM; MIC [27]: 4 µM (≈ 1.06 µg/mL); MIC [42]: 2 µM (≈ 0.531 µg/mL); MIC [28]: > 32 µM; MIC [30]: > 32 µM; IC50 [32]: 51 µM; MIC [33]: 16 µM (≈ 4.25 µg/mL); MIC [34]: > 32 µM; MIC [35]: 8 µM (≈ 2.12 µg/mL)
CN[C@H](CC(C)C)C(=O)N[C@H]1C(=O)N[C@@H](CC(N)=O)C(=O)N[C@H]2C(=O)N[C@H]3C(=O)N[C@H](C(=O)N[C@H](C(=O)O)c4cc(O)cc(O)c4-c4cc3ccc4O)[C@H](O)c3ccc(c(Cl)c3)Oc3cc2cc(c3O[C@@H]2O[C@H](CO)[C@@H](O)[C@H](O)[C@H]2O[C@H]2C[C@](C)(N)[C@H](O)[C@H](C)O2)Oc2ccc(cc2Cl)[C@H]1O [VANCOMYCIN] | ≤ 0.5 µM |  | > 32 µM |  |  |  |  | ≤ 0.5 µM |  |  |  | 8 µM (≈ 11.6 µg/mL) |  |  | 1 µM (≈ 1.45 µg/mL) |  |  |  | ≤ 0.5 µM | > 32 µM | MIC [36]: 8 µg/mL (≈ 5.52 µM)
